Reference: ChEMBL document CHEMBL1156851, “Practical and efficient synthesis of pyrano[3,2-c]pyridone, pyrano[4,3-b]pyran and their hybrids with nucleoside as potential antiviral and antileishmanial agents” (Bioorg Med Chem Lett, 2010)

Experiments:
[1] = test system: Human betaherpesvirus 5; assay: Antiviral activity against Cytomegalovirus AD169 infected in HEL cells assessed as reduction of viral plaque formation; type: functional, organism-based; conditions: Human betaherpesvirus 5, AD169, HEL
[2] = test system: Human betaherpesvirus 5; assay: Antiviral activity against Cytomegalovirus Davis infected in HEL cells assessed as reduction of viral plaque formation; type: functional, organism-based; conditions: Human betaherpesvirus 5, Davis
[3] = test system: Leishmania donovani; assay: Antileishmanial activity against Leishmania donovani promastigotes; type: functional, organism-based
[4] = test system: Human alphaherpesvirus 3; assay: Antiviral activity against thymidine kinase expressing Varicella Zoster Virus OKA infected in HEL cells assessed as reduction of viral plaque formation; type: functional, organism-based; conditions: Human alphaherpesvirus 3, OKA
[5] = test system: Human alphaherpesvirus 3; assay: Antiviral activity against thymidine kinase deficient Varicella zoster virus 07/1 infected in HEL cells assessed as reduction of viral plaque formation; type: functional, organism-based; conditions: Human alphaherpesvirus 3, 07/1, HEL
[6] = Cytotoxicity against HEL cells assessed as microscopically detectable alteration of cell morphology; type: cell-based; conditions: human
Summary of the method: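 Cells are examined under the microscope after exposure. MCC is the minimum concentration that causes a microscopically detectable change in cell morphology.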

[7] = Cytotoxicity against HEL cells assessed as reduction of cell growth; type: cell-based; conditions: human

Row | Compound | EC50 [1] [µM] | EC50 [2] [µM] | IC50 [3] [µM] | EC50 [4] [µM] | EC50 [5] [µM] | MCC [6] [µM] | CC50 [7] [µM]
1 | CC(=O)OC[C@H]1O[C@@H](n2cc(C(c3c(O)cc(C)n(C)c3=O)c3c(O)cc(C)n(C)c3=O)c(=O)[nH]c2=O)C[C@@H]1OC(C)=O | > 100 | > 100 | > 200 | 47.8 | > 100 | > 100 | 20
2 | CCn1c(C)cc2c(c1=O)C(c1cn([C@H]3C[C@H](O)[C@@H](CO)O3)c(=O)[nH]c1=O)C(C#N)=C(N)O2 (stereo not given in full) | > 100 | > 100 | > 200 | 71.2 | > 100 | > 100 | > 100
3 | CC(=O)OC[C@H]1O[C@@H](n2cc(C(c3c(O)cc(C)oc3=O)c3c(O)cc(C)oc3=O)c(=O)[nH]c2=O)C[C@@H]1OC(C)=O | > 100 | > 100 | > 200 | 40.2 | 48.6 | > 100 | 3.8
4 | CC(=O)OC[C@H]1O[C@@H](n2cc(C(c3c(O)cc(C)[nH]c3=O)c3c(O)cc(C)[nH]c3=O)c(=O)[nH]c2=O)C[C@@H]1OC(C)=O | > 100 | > 100 | > 200 | > 100 | > 100 | > 100 | 36.9
5 | CC(=O)OC[C@H]1O[C@@H](n2cc(C3C(C#N)=C(N)Oc4cc(C)n(C)c(=O)c43)c(=O)[nH]c2=O)C[C@@H]1OC(C)=O (stereo not given in full) | > 100 | > 100 | > 200 | > 100 | > 100 | > 100 | > 100
6 | CCn1c(C)cc2c(c1=O)C(c1cn([C@H]3C[C@H](OC(C)=O)[C@@H](COC(C)=O)O3)c(=O)[nH]c1=O)C(C#N)=C(N)O2 (stereo not given in full) | > 100 | > 100 | > 200 | > 100 | > 100 | > 100 | > 100
7 | Cc1cc2c(c(=O)n1C)C(c1cn([C@H]3C[C@H](O)[C@@H](CO)O3)c(=O)[nH]c1=O)C(C#N)=C(N)O2 (stereo not given in full) | > 100 | > 100 | > 200 | 74.6 | > 100 | > 100 | > 100
8 | Cc1cc(O)c(C(c2cn([C@H]3C[C@H](O)[C@@H](CO)O3)c(=O)[nH]c2=O)c2c(O)cc(C)oc2=O)c(=O)o1 | 20 | 20 | > 200 | 0.6 | 2.62 | > 100 | 1.8
9 | Cc1cc2c(c(=O)o1)C(c1cn([C@H]3C[C@H](O)[C@@H](CO)O3)c(=O)[nH]c1=O)C(C#N)=C(N)O2 (stereo not given in full) | 54.7 | 54.7 | > 200 | 1.8 | 5.3 | > 100 | 3.3
10 | Cc1cc(O)c(C(c2cn([C@H]3C[C@H](O)[C@@H](CO)O3)c(=O)[nH]c2=O)c2c(O)cc(C)[nH]c2=O)c(=O)[nH]1 | 44.7 | > 100 | 43.5 | 0.32 | 1.66 | > 100 | 2.1
11 | CC(=O)OC[C@H]1O[C@@H](n2cc(C3C(C#N)=C(N)Oc4cc(C)[nH]c(=O)c43)c(=O)[nH]c2=O)C[C@@H]1OC(C)=O (stereo not given in full) | > 100 | > 100 | 140 | 100 | > 100 | > 100 | > 100
12 | CC(=O)OC[C@H]1O[C@@H](n2cc(C3C(C#N)=C(N)Oc4cc(C)oc(=O)c43)c(=O)[nH]c2=O)C[C@@H]1OC(C)=O (stereo not given in full) | > 100 | > 100 | > 200 | 48.1 | > 100 | > 100 | 8.9
13 | Cc1cc(O)c(C(c2cn([C@H]3C[C@H](O)[C@@H](CO)O3)c(=O)[nH]c2=O)c2c(O)cc(C)n(C)c2=O)c(=O)n1C | 54.7 | > 100 | > 200 | 2.2 | 16.7 | > 100 | 7.7
14 | Cc1cc2c(c(=O)[nH]1)C(c1cn([C@H]3C[C@H](O)[C@@H](CO)O3)c(=O)[nH]c1=O)C(C#N)=C(N)O2 (stereo not given in full) | > 100 | > 100 | 10.6 | 55.7 | > 100 | > 100 | > 100
15 | Nc1nc2c(ncn2COCCO)c(=O)[nH]1 [ACYCLOVIR] |  |  |  | 0.84 |  | > 1780 | 1780
16 | Nc1ccn(C[C@@H](CO)OCP(=O)(O)O)c(=O)n1 [CIDOFOVIR] |  | 0.9 |  |  |  | > 1270 | 175
17 | N=C(N)c1ccc(OCCCCCOc2ccc(C(=N)N)cc2)cc1 [PENTAMIDINE] |  |  | 6.5 |  |  |  | 
